Measured values as given in ChEMBL document CHEMBL1156816, “Antiangiogenic effect of dual/selective alpha(5)beta(1)/alpha(v)beta(3) integrin antagonists designed on partially modified retro-inverso cyclotetrapeptide mimetics” (J Med Chem, 2010).
The source made the active and inactive calls. The calls are words filed in the database; no cut-off is given here. Non-standard residues stand in square brackets, D forms with d. Residues, ends and D or L forms follow the SMILES beside them.

Assays:
HUVEC [1] = test: Antiangiogenic activity in HUVEC on Matrigel assessed as inhibition of bFGF-induced tube formation at 1 uM after 16 hrs; format: functional, cell-based; conditions: Homo sapiens
How it was run: (§1)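 HUVEC (passages 2-7, cultured in EGM) seeded at 5000 cells/well on Matrigel-precoated wells with test compound, with or without bFGF 30 ng/mL. Vehicle up to 1% DMSO in medium. Incubated 16 h at 37 °C. Capillary-like tubes examined by microscopy with camera and counted as tubes per square millimeter. Quadruplicate, repeated three times; mean ± SEM; Newman-Keuls test after ANOVA.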

Integrin alpha-V/beta-3 [2] = molecular target: T1, Integrin alpha-V/beta-3 (Homo sapiens, UniProt P05106+P06756); test: Inhibition of alphavbeta3 integrin-mediated cell adhesion in human SK-MEL-24 cells on fibronectin coated plate after 30 mins; format: cell-based
T1 sequence (P05106 27-788 limits assumed): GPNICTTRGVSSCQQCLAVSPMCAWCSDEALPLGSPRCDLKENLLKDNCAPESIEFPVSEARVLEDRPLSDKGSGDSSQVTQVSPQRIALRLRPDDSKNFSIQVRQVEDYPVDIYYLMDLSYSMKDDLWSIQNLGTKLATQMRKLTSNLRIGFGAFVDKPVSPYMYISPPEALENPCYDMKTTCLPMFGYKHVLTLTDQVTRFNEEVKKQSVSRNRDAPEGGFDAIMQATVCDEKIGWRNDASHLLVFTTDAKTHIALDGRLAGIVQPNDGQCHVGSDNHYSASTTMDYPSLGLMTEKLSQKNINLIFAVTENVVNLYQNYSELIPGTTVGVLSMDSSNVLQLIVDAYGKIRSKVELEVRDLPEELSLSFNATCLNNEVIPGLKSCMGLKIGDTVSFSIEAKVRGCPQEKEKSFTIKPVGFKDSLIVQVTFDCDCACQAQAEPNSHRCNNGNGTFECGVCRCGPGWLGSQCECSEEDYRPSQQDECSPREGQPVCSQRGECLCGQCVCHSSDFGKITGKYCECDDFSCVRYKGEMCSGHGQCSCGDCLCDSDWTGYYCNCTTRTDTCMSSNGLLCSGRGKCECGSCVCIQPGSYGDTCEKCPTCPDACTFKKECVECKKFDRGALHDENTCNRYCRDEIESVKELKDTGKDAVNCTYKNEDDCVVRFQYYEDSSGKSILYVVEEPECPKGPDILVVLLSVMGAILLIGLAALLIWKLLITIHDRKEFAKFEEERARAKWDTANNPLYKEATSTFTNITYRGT
T1 sequence (P06756 31-889 limits assumed): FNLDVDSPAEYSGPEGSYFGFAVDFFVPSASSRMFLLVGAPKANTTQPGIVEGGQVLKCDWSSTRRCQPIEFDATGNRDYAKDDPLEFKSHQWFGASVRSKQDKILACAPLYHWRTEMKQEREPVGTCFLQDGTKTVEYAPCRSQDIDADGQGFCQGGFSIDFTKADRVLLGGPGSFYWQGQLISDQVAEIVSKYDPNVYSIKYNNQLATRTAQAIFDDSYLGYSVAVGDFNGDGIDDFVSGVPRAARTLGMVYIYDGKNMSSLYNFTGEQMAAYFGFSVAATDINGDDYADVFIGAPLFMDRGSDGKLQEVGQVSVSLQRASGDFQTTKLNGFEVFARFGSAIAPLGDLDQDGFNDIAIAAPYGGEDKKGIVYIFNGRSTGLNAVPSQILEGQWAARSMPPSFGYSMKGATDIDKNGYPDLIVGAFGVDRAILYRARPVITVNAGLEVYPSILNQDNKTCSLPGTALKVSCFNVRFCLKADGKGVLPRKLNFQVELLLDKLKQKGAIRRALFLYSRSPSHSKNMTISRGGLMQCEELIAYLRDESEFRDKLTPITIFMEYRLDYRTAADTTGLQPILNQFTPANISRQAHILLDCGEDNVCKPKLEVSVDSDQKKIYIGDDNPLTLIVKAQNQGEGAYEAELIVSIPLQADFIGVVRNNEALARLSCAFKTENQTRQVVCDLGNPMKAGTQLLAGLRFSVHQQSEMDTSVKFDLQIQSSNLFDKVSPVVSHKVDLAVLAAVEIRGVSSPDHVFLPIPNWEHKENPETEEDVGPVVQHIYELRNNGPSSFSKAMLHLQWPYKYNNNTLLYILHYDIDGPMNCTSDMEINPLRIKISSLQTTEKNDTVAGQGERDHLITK
T1 sequence (P06756 891-1048 limits assumed): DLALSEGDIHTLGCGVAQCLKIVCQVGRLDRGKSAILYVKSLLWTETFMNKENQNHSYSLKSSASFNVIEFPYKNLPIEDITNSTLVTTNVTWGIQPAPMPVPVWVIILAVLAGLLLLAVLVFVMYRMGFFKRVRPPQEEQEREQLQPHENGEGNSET

Integrin alpha-5/beta-1 = Integrin alpha-5/beta-1 (Homo sapiens, UniProt P05556+P08648); test: Inhibition of alpha5beta1 integrin-mediated cell adhesion in human K562 cells on fibronectin coated plate after 30 mins; format: cell-based
Integrin alpha-5/beta-1, sequence (P05556 21-798 limits assumed): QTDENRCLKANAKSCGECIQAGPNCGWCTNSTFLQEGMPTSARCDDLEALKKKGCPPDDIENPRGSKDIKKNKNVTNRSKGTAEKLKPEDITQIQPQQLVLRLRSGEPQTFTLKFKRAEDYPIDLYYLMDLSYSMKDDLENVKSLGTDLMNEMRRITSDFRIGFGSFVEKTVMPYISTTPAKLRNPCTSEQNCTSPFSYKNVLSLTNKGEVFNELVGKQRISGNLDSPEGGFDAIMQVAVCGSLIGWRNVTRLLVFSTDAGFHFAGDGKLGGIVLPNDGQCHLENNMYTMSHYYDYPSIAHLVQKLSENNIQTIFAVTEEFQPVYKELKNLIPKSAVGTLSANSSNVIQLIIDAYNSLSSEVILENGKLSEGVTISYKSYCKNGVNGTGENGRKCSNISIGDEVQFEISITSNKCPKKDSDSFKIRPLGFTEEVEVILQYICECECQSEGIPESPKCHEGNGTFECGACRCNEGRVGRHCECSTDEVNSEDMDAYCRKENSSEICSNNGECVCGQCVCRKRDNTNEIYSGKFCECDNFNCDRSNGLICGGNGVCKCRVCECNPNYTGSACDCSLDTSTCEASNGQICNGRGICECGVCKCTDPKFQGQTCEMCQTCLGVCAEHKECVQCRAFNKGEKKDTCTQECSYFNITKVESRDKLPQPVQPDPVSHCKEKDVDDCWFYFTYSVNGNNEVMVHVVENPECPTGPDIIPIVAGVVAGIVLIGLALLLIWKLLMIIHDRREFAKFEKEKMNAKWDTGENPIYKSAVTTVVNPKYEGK
Integrin alpha-5/beta-1, sequence (P08648 42-894 limits assumed): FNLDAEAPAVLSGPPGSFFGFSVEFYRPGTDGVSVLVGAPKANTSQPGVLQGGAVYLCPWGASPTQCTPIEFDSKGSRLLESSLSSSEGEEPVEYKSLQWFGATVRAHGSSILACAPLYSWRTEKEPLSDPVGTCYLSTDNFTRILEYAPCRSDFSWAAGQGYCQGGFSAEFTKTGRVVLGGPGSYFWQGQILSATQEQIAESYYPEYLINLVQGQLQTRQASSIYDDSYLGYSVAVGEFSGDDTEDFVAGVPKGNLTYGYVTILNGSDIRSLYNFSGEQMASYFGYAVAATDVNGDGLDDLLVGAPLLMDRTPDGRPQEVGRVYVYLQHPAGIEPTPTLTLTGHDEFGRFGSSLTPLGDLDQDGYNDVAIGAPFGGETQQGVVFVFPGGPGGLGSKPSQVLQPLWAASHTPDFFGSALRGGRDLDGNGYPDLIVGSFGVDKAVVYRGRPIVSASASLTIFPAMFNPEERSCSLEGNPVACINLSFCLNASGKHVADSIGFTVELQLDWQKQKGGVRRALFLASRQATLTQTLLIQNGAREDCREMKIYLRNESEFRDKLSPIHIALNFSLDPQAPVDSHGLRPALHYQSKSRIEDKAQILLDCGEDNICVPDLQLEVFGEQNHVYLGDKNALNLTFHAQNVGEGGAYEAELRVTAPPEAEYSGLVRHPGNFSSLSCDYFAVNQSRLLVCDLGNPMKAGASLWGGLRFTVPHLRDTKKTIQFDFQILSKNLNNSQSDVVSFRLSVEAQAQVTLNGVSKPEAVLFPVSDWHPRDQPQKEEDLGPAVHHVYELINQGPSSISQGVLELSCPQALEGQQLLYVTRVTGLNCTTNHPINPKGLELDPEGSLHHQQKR
Integrin alpha-5/beta-1, sequence (P08648 895-1049 limits assumed): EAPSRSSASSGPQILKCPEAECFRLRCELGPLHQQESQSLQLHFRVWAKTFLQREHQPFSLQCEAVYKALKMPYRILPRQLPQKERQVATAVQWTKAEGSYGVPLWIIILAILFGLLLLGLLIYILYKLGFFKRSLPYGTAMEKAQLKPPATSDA
How it was run: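 Wells coated overnight at 4 °C with fibronectin or vitronectin (10 μg/mL). Cells were preincubated 30 min at room temperature with compound (≤1% DMSO), then plated at 50000/well and left 1 h at room temperature. After PBS wash, adherent cells were quantified by hexosaminidase substrate read at 405 nm against a calibration curve. Quadruplicate, ≥3 repeats; IC50 calculated.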

HUVEC [3] = test: Antiangiogenic activity in HUVEC on Matrigel assessed as reduction of bFGF-induced tube branches measured per square mm at 10 uM after 16 hrs by microscopic analysis; format: functional, Homo sapiens; how it was run: as §1
HUVEC [4] = test: Cytotoxicity against HUVEC assessed as change in cell morphology at 10 uM after 16 hrs by flow cytometry using Annexin V/propidium staining; format: cell-based; conditions: human
How it was run: (§2)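 HUVEC exposed 16 h to 1 or 10 μM cyclopeptide; morphology examined. For flow cytometry, cells were detached and fixed 15 min in 1% paraformaldehyde, then PBS-washed. They were resuspended in 10 mM Hepes/NaOH pH 7.4, 140 mM NaCl, 5 mM CaCl₂ with Annexin-V-Fluos and propidium iodide, kept 15 min at room temperature in the dark, then analyzed for intact, apoptotic and necrotic cells.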

HUVEC [5] = test: Cytotoxicity against HUVEC assessed as increase in level of necrotic cells at 10 uM after 16 hrs by flow cytometry using Annexin V/propidium staining; format: cell-based; conditions: human; how it was run: as §2
HUVEC [6] = test: Cytotoxicity against HUVEC assessed as increase in level of necrotic cells at 1 uM after 16 hrs by flow cytometry using Annexin V/propidium staining; format: cell-based; conditions: human; how it was run: as §2
HUVEC [7] = test: Inhibition of bFGF-induced angiogenesis in HUVEC on Matrigel assessed as endothelial morphogenesis at 1 uM after 16 hrs by microscopic analysis; format: functional, cell-based; conditions: Homo sapiens; how it was run: as §1
Integrin alpha-V/beta-3 [8] = molecular target: T1, Integrin alpha-V/beta-3; test: Inhibition of alphavbeta3 integrin-mediated cell adhesion in HUVEC on vitronectin coated plate after 30 mins
HUVEC [9] = test: Inhibition of bFGF-induced angiogenesis in HUVEC cells on Matrigel assessed as number of tube branches at 10 nM after 16 hrs by microscopic analysis; format: functional, cell-based; conditions: Homo sapiens; how it was run: as §1
HUVEC [10] = test: Cytotoxicity against HUVEC assessed as change in cell morphology at 1 uM after 16 hrs by flow cytometry using Annexin V/propidium staining; format: cell-based; conditions: human; how it was run: as §2
HUVEC [11] = test: Inhibition of bFGF-induced angiogenesis in HUVEC on Matrigel assessed as number of tube branches at 100 to 500 nM after 16 hrs by microscopic analysis; format: functional, cell-based; conditions: Homo sapiens; how it was run: as §1
[12] = in the assay text read “at 1 uM” for “at 10 uM”

SMILES	Activity (HUVEC [1])	IC50 (Integrin alpha-V/beta-3 [2])	IC50 (Integrin alpha-5/beta-1)	Activity (HUVEC [3]; [12])	Activity (HUVEC [4])	Activity (HUVEC [5])	Activity (HUVEC [6])	Activity (HUVEC [7])	IC50 (Integrin alpha-V/beta-3 [8])	Activity (HUVEC [9])	Activity (HUVEC [10])	Activity (HUVEC [11])	Activity (HUVEC [3]; Homo sapiens)
N=C(N)NCCC[C@@H]1NC(=O)CC(=O)N[C@@H](CC(=O)O)C(=O)N[C@@H](Cc2ccccc2)CNC1=O	Active	11 µM	0.52 µM	6.8	Non-toxic	Non-toxic	Non-toxic	Active	25.2 µM	inactive	Non-toxic	inactive	
N=C(N)NCCC[C@H]1NC(=O)CC(=O)N[C@@H](CC(=O)O)C(=O)N[C@@H](Cc2ccccc2)CNC1=O		2.3 µM	4.7 µM		Non-toxic	Non-toxic	Non-toxic		1.5 µM		Non-toxic		inactive
N=C(N)NCCC[C@H]1NC(=O)CC(=O)N[C@H](CC(=O)O)C(=O)N[C@@H](Cc2ccccc2)CNC1=O													inactive
CC(C)[C@@H]1NC(=O)[C@@H](Cc2ccccc2)NC(=O)[C@H](CC(=O)O)NC(=O)[C@H](C)NC(=O)[C@H](CCCN=C(N)N)NC1=O (cyclo(AD[dF]VR))		> 100 µM	> 100 µM						> 100 µM				
NC(N)=NCCC[C@H]1NC(=O)CC(=O)N[C@H](CC(=O)O)C(=O)N[C@@H](Cc2ccccc2)CNC1=O		> 100 µM	> 100 µM		Non-toxic	Non-toxic	Non-toxic		> 100 µM		Non-toxic		
N=C(N)NCCC[C@@H]1NC(=O)CC(=O)N[C@@H](CC(=O)O)C(=O)N[C@H](Cc2ccccc2)CNC1=O	Active			5.1				Active		inactive		inactive	
N=C(N)NCCC[C@H]1NC(=O)CC(=O)N[C@H](CC(=O)O)C(=O)N[C@H](Cc2ccccc2)CNC1=O													inactive
N=C(N)NCCC[C@H]1NC(=O)CC(=O)N[C@@H](CC(=O)O)C(=O)N[C@H](Cc2ccccc2)CNC1=O													inactive
NC(N)=NCCC[C@H]1NC(=O)CC(=O)N[C@H](CC(=O)O)C(=O)N[C@H](Cc2ccccc2)CNC1=O		> 100 µM	> 100 µM		Non-toxic	Non-toxic	Non-toxic		> 100 µM		Non-toxic		
CC(C)[C@@H]1NC(=O)[C@@H](Cc2ccccc2)NC(=O)[C@H](CC(=O)O)NC(=O)CNC(=O)[C@H](CCCN=C(N)N)NC1=O [CYCLORGDFV]			34.7 µM										
N=C(N)NCCC[C@@H]1NC(=O)CC(=O)N[C@H](CC(=O)O)C(=O)N[C@H](Cc2ccccc2)CNC1=O		2.1 µM	1.3 µM		Non-toxic	Non-toxic	Non-toxic		0.92 µM		Non-toxic		inactive
NC(N)=NCCC[C@@H]1NC(=O)CC(=O)N[C@@H](CC(=O)O)C(=O)N[C@H](Cc2ccccc2)CNC1=O		0.18 µM	0.024 µM		Non-toxic	Non-toxic	Non-toxic		0.24 µM		Non-toxic		
NC(N)=NCCC[C@H]1NC(=O)CC(=O)N[C@@H](CC(=O)O)C(=O)N[C@H](Cc2ccccc2)CNC1=O		> 100 µM	> 100 µM		Non-toxic	Non-toxic	Non-toxic		> 100 µM		Non-toxic		
N=C(N)NCCC[C@@H]1NC(=O)CC(=O)N[C@H](CC(=O)O)C(=O)N[C@@H](Cc2ccccc2)CNC1=O		> 100 µM	> 100 µM		Non-toxic	Non-toxic	Non-toxic		> 100 µM		Non-toxic		inactive
